The values below come from ChEMBL document CHEMBL1240399 (Antimicrob Agents Chemother, 2010).

pIC50: −log10 of the molar value. In brackets after ≈: the same amount, converted by molar mass.

Test [1] has as its system Escherichia coli. Kind of test: Antibacterial activity against Escherichia coli DH5alpha pB-ges-1. It is filed as functional.
The test system of test [2] is Pseudomonas aeruginosa. The test can be described thus: Antibacterial activity against Pseudomonas aeruginosa NL68 expressing GES-13 beta lactamase. It is filed as functional.
Test [3] concerns Escherichia coli. Kind of test: Antibacterial activity against Escherichia coli DH5alpha pB-ges-13 plasmid. The format is functional.
Test [4] has as its system Escherichia coli. Kind of test: Antibacterial activity against Escherichia coli DH5alpha pB-ges-1in presence of 2 ug/ml clavulanic acid. It is filed as functional.
Test [5] deals with Escherichia coli. The test can be described thus: Antibacterial activity against Escherichia coli DH5alpha pB-ges-13 plasmid in presence of 2 ug/ml clavulanic acid. It is filed as functional.
In test [6] the test system is Escherichia coli. The test can be described thus: Antibacterial activity against Escherichia coli DH5alpha in presence of 2 ug/ml clavulanic acid. The format is functional.
Test [7] deals with Escherichia coli. The test can be described thus: Antibacterial activity against Escherichia coli DH5alpha. It is filed as functional.
The test system of test [8] is Escherichia coli. Kind of test: microbe, parasite or virus in culture. The settings on record: DH5alpha.
The subject of test [9] is Escherichia coli. The test can be described thus: microbe, parasite or virus in culture. The conditions noted are these: DH5alpha. This is another data set of the same source.
Test [10] deals with Pseudomonas aeruginosa. Kind of test: microbe, parasite or virus in culture. The conditions noted are these: NL68.
In test [11] the test system is Pseudomonas aeruginosa. Kind of test: Antibacterial activity against Pseudomonas aeruginosa NL68 expressing GES-13 beta lactamase in presence of 4 ug/ml Tazobactam. The format is functional.
In test [12] the test system is Escherichia coli. Kind of test: microbe, parasite or virus in culture. The settings on record: DH5alpha. This is another data set of the same source.
The next test deals with Beta-lactamase GES-13 (Pseudomonas aeruginosa, UniProt D1MIX9). Kind of test: Inhibition of Pseudomonas aeruginosa GES-13 beta lactamase. In short, it runs like this:
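GES-13 purified from E. coli DH5α carrying pB-ges13: sonicated in 20 mM Tris pH 8.0, then Q-Sepharose and S-Sepharose chromatography, >95% pure by SDS-PAGE. Enzyme preincubated with a range of inhibitor concentrations for 3 min at 30°C. Residual hydrolysis of 100 μM cephalothin reporter followed spectrophotometrically. Value given as IC50.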

Chain of Beta-lactamase GES-13 (D1MIX9 whole entry): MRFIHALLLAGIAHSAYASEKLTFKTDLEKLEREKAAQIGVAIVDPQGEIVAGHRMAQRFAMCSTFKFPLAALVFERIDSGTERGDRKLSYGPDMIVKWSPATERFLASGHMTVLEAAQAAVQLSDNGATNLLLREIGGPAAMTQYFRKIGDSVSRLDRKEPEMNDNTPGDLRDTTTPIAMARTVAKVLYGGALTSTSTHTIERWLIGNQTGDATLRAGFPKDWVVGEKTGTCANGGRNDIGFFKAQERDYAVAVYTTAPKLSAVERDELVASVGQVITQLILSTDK

In the case of `CO/N=C(\C(=O)N[C@@H]1C(=O)N2C(C(=O)[O-])=C(C[N+]3(C)CCCC3)CS[C@H]12)c1csc(N)n1`, the MIC against Escherichia coli [1] came out at 1 µg/mL (≈ 2.08 µM); in the test on Pseudomonas aeruginosa [2] it was 64 µg/mL (≈ 133 µM).

For the compound `CC1(C)S[C@@H]2[C@H](NC(=O)[C@H](N)c3ccc(O)cc3)C(=O)N2[C@H]1C(=O)O` [AMOXICILLIN], the MIC against Escherichia coli [1] was ≥ 512 µg/mL; in the test on Escherichia coli [3] it was ≥ 512 µg/mL; in the test on Escherichia coli [4], 64 µg/mL; in the test with Escherichia coli [5] it was 32 µg/mL; in the test on Escherichia coli [6], 2 µg/mL; against Escherichia coli [7], 2 µg/mL (≈ 5.47 µM).

Regarding `C[C@H]1[C@H](NC(=O)/C(=N\OC(C)(C)C(=O)O)c2csc(N)n2)C(=O)N1S(=O)(=O)O` [AZTREONAM], the MIC is 1 µg/mL (≈ 2.3 µM) against Escherichia coli [1] and 8 µg/mL (≈ 18.4 µM) in the test with Escherichia coli [3].

Take `N[C@@H](C(=O)N[C@@H]1C(=O)N2C(C(=O)O)=C(Cl)CS[C@H]12)c1ccccc1` [CEFACLOR ANHYDROUS]: the MIC in the test on Escherichia coli [1] was ≥ 512 µg/mL; in the test on Escherichia coli [3], ≥ 512 µg/mL; in the test with Escherichia coli [7], 4 µg/mL (≈ 10.9 µM).

With `CO/N=C(\C(=O)N[C@@H]1C(=O)N2C(C(=O)O)=C(COC(C)=O)CS[C@H]12)c1csc(N)n1` [CEFOTAXIME], the figures for the MIC against Escherichia coli [1], in the test on Escherichia coli [3] and with Escherichia coli [7] were 4 µg/mL (≈ 8.78 µM), 8 µg/mL (≈ 17.6 µM) and 0.12 µg/mL (≈ 0.263 µM), respectively.

With `CO[C@@]1(NC(=O)Cc2cccs2)C(=O)N2C(C(=O)O)=C(COC(N)=O)CS[C@@H]21` [CEFOXITIN], the MIC in the test with Escherichia coli [1] came to 8 µg/mL (≈ 18.7 µM); in the test on Escherichia coli [3], 8 µg/mL (≈ 18.7 µM); in the test with Escherichia coli [7], 4 µg/mL (≈ 9.36 µM).

Turning to `CC(C)(O/N=C(\C(=O)N[C@@H]1C(=O)N2C(C(=O)[O-])=C(C[n+]3ccccc3)CS[C@H]12)c1csc(N)n1)C(=O)O` [CEFTAZIDIME], the MIC was 16 µg/mL (≈ 29.3 µM) against Escherichia coli [8]; 256 µg/mL (≈ 468 µM) against Escherichia coli [1]; ≥ 512 µg/mL with Escherichia coli [3]; 0.5 µg/mL (≈ 0.915 µM) against Escherichia coli [9]; ≥ 512 µg/mL in the test with Pseudomonas aeruginosa [10]; 256 µg/mL in the test with Pseudomonas aeruginosa [11]. For the same compound, the MIC in the test on Escherichia coli [12] was 4 µg/mL (≈ 7.32 µM); in the test on Pseudomonas aeruginosa [2], ≥ 512 µg/mL; in the test with Escherichia coli [4], 16 µg/mL; in the test with Escherichia coli [5] it was 16 µg/mL; in the test on Escherichia coli [6], 0.5 µg/mL; with Escherichia coli [7], 0.5 µg/mL (≈ 0.915 µM).

In the case of `CO/N=C(\C(=O)N[C@@H]1C(=O)N2C(C(=O)O)=C(CSc3nc(=O)c(O)nn3C)CS[C@H]12)c1csc(N)n1` [CEFTRIAXONE], the MIC with Escherichia coli [1] was 16 µg/mL (≈ 28.9 µM); against Escherichia coli [3], 16 µg/mL (≈ 28.9 µM); with Escherichia coli [7], 0.12 µg/mL (≈ 0.216 µM).

`CO/N=C(\C(=O)N[C@@H]1C(=O)N2C(C(=O)O)=C(COC(N)=O)CS[C@H]12)c1ccco1` [CEFUROXIME]: the MIC is ≥ 512 µg/mL in the test with Escherichia coli [1], ≥ 512 µg/mL in the test on Escherichia coli [3] and 2 µg/mL (≈ 4.71 µM) against Escherichia coli [7].

In turn, `C[C@@H](O)[C@H]1C(=O)N2C(C(=O)O)=C(SCCNC=N)C[C@H]12` [IMIPENEM ANHYDROUS] had a pIC50 against Beta-lactamase GES-13 of 6.82. The MIC is 16 µg/mL in the test on Pseudomonas aeruginosa [11] and 16 µg/mL (≈ 53.4 µM) against Pseudomonas aeruginosa [2].

With `C[C@@H](O)[C@H]1C(=O)N2C(C(=O)O)=C(S[C@@H]3CN[C@H](C(=O)N(C)C)C3)[C@H](C)[C@H]12` [MEROPENEM], the MIC against Escherichia coli [1] was ≤ 0.06 µg/mL; in the test on Escherichia coli [3], ≤ 0.06 µg/mL; in the test with Pseudomonas aeruginosa [2], 32 µg/mL (≈ 83.4 µM); against Escherichia coli [7] it was ≤ 0.06 µg/mL.

Turning to `CCN1CCN(C(=O)N[C@@H](C(=O)N[C@@H]2C(=O)N3[C@@H]2SC(C)(C)[C@@H]3C(=O)O)c2ccccc2)C(=O)C1=O` [PIPERACILLIN], the MIC in the test with Escherichia coli [8] worked out at 16 µg/mL (≈ 30.9 µM); in the test on Escherichia coli [1], 64 µg/mL (≈ 124 µM); against Escherichia coli [3], 64 µg/mL (≈ 124 µM); against Escherichia coli [9], 0.5 µg/mL (≈ 0.966 µM); in the test on Pseudomonas aeruginosa [11], 128 µg/mL; in the test on Escherichia coli [12], 2 µg/mL (≈ 3.86 µM). The results for the MIC in the test on Pseudomonas aeruginosa [2] and against Escherichia coli [7] were 256 µg/mL (≈ 495 µM) and 1 µg/mL (≈ 1.93 µM), respectively.

Regarding `CC1(C)S[C@@H]2[C@H](NC(=O)[C@H](C(=O)O)c3ccsc3)C(=O)N2[C@H]1C(=O)O` [TICARCILLIN], the MIC with Escherichia coli [1] was ≥ 512 µg/mL; against Escherichia coli [3] it was ≥ 512 µg/mL; in the test with Pseudomonas aeruginosa [10] it was ≥ 512 µg/mL; in the test on Pseudomonas aeruginosa [2], ≥ 512 µg/mL; in the test on Escherichia coli [4] it was 32 µg/mL; in the test on Escherichia coli [5] it was 16 µg/mL. In addition, the MIC in the test with Escherichia coli [6] was determined as 2 µg/mL; in the test on Escherichia coli [7] it was 2 µg/mL (≈ 5.2 µM).
